Assays:
[1] = molecular target: T1, Apelin receptor (Homo sapiens, UniProt P35414); experiment: Displacement of [125I] [NIe75,Tyr77]Pyr-apelin-13 from YFP-tagged human APJ receptor expressed in HEK293 cells incubated for 1 hr by gamma counting analysis; format: cell-based
T1 sequence (P35414 whole entry): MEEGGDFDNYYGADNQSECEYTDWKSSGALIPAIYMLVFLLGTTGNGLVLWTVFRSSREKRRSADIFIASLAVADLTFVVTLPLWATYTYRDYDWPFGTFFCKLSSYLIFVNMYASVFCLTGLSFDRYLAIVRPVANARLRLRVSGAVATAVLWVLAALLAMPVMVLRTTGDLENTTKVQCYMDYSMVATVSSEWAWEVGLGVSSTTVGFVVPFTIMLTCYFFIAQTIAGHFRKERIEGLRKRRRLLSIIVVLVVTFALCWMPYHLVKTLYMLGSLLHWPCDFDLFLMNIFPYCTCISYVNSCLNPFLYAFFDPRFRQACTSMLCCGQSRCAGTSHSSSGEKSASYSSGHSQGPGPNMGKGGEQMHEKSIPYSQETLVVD

[2] = molecular target: T1, Apelin receptor; experiment: Agonist activity at human APJ receptor expressed in HEK293T cells co-expressing Galphai1 RlucII assessed as dissociation of Galphai1 from Gbetta/gamma subunit measured using coelenterazine luciferase substrate incubated for 5 mins by BRET assay; format: functional, cell-based, HEK293
[3] = molecular target: T1, Apelin receptor; experiment: Agonist activity at human APJ receptor expressed in HEK293 cells co-expressing Rlucll-beta-arrestin2 assessed as induction of beta-arrestin2 recruitment to receptor incubated for 30 mins by BRET assay; format: functional, cell-based
[4] = molecular target: T1, Apelin receptor; experiment: Agonist activity at human APJ receptor expressed in HEK293T cells co-expressing PDZ-Rho-Gef-RLucll and rGFP-CAAX assessed as induction of recruitment of Galpha12 to cell membrane using coelenterazine luciferase substrate incubated for 5 mins by BRET assay; format: functional, cell-based, HEK293
[5] = Stability in Sprague-Dawley rat plasma assessed as half life measured up to 24 hrs by UPLC-MS analysis; format: ADME, cell-free
Summary of the method: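 Peptide (6 μL of 1 mM aqueous solution) incubated with 27 μL male Sprague-Dawley rat plasma at 37 °C. Time points 0, 1, 2, 4, 7, 24 h, or 0–120 min for labile peptides. Reaction quenched with acetonitrile-ethanol containing N,N-dimethylbenzamide internal standard, filtered, then UPLC-MS. t1/2 from one-phase exponential decay; at least three experiments.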

Compound | Ki [1] [nM] | EC50 [2] [nM] | EC50 [3] [nM] | EC50 [4] [nM] | half-life [5] [h] | Ki ([1]; hek293) [nM] | EC50 ([4]; hek293) [nM] | EC50 ([2]; hek293) [nM] | EC50 ([3]; hek293) [nM]
CCCC[C@H](NC(=O)[C@@H]1CCCN1C(=O)CNC(=O)[C@H](CCCCN)NC(=O)[C@H](Cc1cnc[nH]1)NC(=O)[C@H](CO)NC(=O)[C@H](CC(C)C)NC(=O)[C@H](CCCNC(=N)N)NC(=O)[C@@H]1CCCN1C(=O)[C@H](CCCNC(=N)N)NC(=O)[C@@H]1CCC(=O)N1)C(=O)N[C@H](Cc1ccc2ccccc2c1)C(=O)N1Cc2ccccc2C[C@@H]1C(=O)O | 0.37 | 4.3 | 94 |  |  |  |  |  | 
CCCC[C@H](NC(=O)[C@@H]1CCCN1C(=O)CNC(=O)[C@H](CCCCN)NC(=O)[C@H](Cc1cnc[nH]1)NC(=O)[C@H](CO)NC(=O)[C@H](CC(C)C)NC(=O)[C@H](CCCNC(=N)N)NC(=O)[C@@H]1CCCN1C(=O)[C@H](CCCNC(=N)N)NC(=O)[C@@H]1CCC(=O)N1)C(=O)N1CC[C@H](c2ccccc2)[C@@H]1C(=O)N[C@@H](Cc1ccccc1)C(=O)O | 4.2 | 17 | 454 | 48 |  |  |  |  | 
CCCC[C@H](NC(=O)[C@@H]1CCCN1C(=O)CNC(=O)[C@H](CCCCN)NC(=O)[C@H](Cc1cnc[nH]1)NC(=O)[C@H](CO)NC(=O)[C@H](CC(C)C)NC(=O)[C@H](CCCNC(=N)N)NC(=O)[C@@H]1CCCN1C(=O)[C@H](CCCNC(=N)N)NC(=O)[C@@H]1CCC(=O)N1)C(=O)N[C@H](Cc1cccc2ccccc12)C(=O)N1Cc2ccccc2C(C)C1C(=O)O (some centres not stated) | 0.4 | 4.3 | 44 | 111 | 5.3 |  |  |  | 
CCCC[C@H](NC(=O)[C@@H]1CCCN1C(=O)CNC(=O)[C@H](CCCCN)NC(=O)[C@H](Cc1cnc[nH]1)NC(=O)[C@H](CO)NC(=O)[C@H](CC(C)C)NC(=O)[C@H](CCCNC(=N)N)NC(=O)[C@@H]1CCCN1C(=O)[C@H](CCCNC(=N)N)NC(=O)[C@@H]1CCC(=O)N1)C(=O)N1CCC[C@H]1C(=O)N[C@H](Cc1ccc(OCc2ccccc2)c(C2CCCC2)c1)C(=O)O | 0.41 | 5.7 | 69 | 53 |  |  |  |  | 
CCCC[C@H](NC(=O)[C@@H]1CCCN1C(=O)CNC(=O)[C@H](CCCCN)NC(=O)[C@H](Cc1cnc[nH]1)NC(=O)[C@H](CO)NC(=O)[C@H](CC(C)C)NC(=O)[C@H](CCCNC(=N)N)NC(=O)[C@@H]1CCCN1C(=O)[C@H](CCCNC(=N)N)NC(=O)[C@@H]1CCC(=O)N1)C(=O)N1CCC[C@H]1C(=O)N[C@H](Cc1ccc(OCc2ccccc2)cc1)C(=O)O |  |  |  |  |  | 0.02 | 11 | 0.5 | 14
CCCC[C@H](NC(=O)[C@@H]1CCCN1C(=O)CNC(=O)[C@H](CCCCN)NC(=O)[C@H](Cc1cnc[nH]1)NC(=O)[C@H](CO)NC(=O)[C@H](CC(C)C)NC(=O)[C@H](CCCNC(=N)N)NC(=O)[C@@H]1CCCN1C(=O)[C@H](CCCNC(=N)N)NC(=O)[C@@H]1CCC(=O)N1)C(=O)N1CCC[C@H]1C(=O)N[C@H]1Cc2c([nH]c3ccccc23)CN(CC(=O)O)C1=O | 4.3 | 6.8 | 311 | 481 |  |  |  |  | 
CCCC[C@H](NC(=O)[C@@H]1CCCN1C(=O)CNC(=O)[C@H](CCCCN)NC(=O)[C@H](Cc1cnc[nH]1)NC(=O)[C@H](CO)NC(=O)[C@H](CC(C)C)NC(=O)[C@H](CCCNC(=N)N)NC(=O)[C@@H]1CCCN1C(=O)[C@H](CCCNC(=N)N)NC(=O)[C@@H]1CCC(=O)N1)C(=O)N1CCC[C@H]1C(=O)N1Cc2ccccc2C[C@@H]1C(=O)O | 0.07 | 1 | 10 | 23 | 0.8 |  |  |  | 
CCCC[C@H](NC(=O)[C@@H]1CCCN1C(=O)CNC(=O)[C@H](CCCCN)NC(=O)[C@H](Cc1cnc[nH]1)NC(=O)[C@H](CO)NC(=O)[C@H](CC(C)C)NC(=O)[C@H](CCCNC(=N)N)NC(=O)[C@@H]1CCCN1C(=O)[C@H](CCCNC(=N)N)NC(=O)[C@@H]1CCC(=O)N1)C(=O)N1CCC[C@H]1C(=O)N1Cc2cc(OCc3ccccc3)ccc2C[C@@H]1C(=O)O | 0.19 | 3.4 | 45 | 22 |  |  |  |  | 
CCCC[C@H](NC(=O)[C@@H]1CCCN1C(=O)CNC(=O)[C@H](CCCCN)NC(=O)[C@H](Cc1cnc[nH]1)NC(=O)[C@H](CO)NC(=O)[C@H](CC(C)C)NC(=O)[C@H](CCCNC(=N)N)NC(=O)[C@@H]1CCCN1C(=O)[C@H](CCCNC(=N)N)NC(=O)[C@@H]1CCC(=O)N1)C(=O)N1CCC[C@H]1C(=O)N[C@H](C(=O)O)C(C)(C)c1ccccc1 | 0.36 | 2.4 | 69 | 67 |  |  |  |  | 

Reference: ChEMBL document CHEMBL4808162, “Constraining the Side Chain of C-Terminal Amino Acids in Apelin-13 Greatly Increases Affinity, Modulates Signaling, and Improves the Pharmacokinetic Profile” (J Med Chem, 2021)
